ChEMBL document CHEMBL2069171, “Novel monobactams utilizing a siderophore uptake mechanism for the treatment of gram-negative infections” (Bioorg Med Chem Lett, 2012)
In brackets after ≈: the same amount, converted by molar mass.

Key:
[1] = test system: Acinetobacter baumannii; test: Antibacterial activity against Acinetobacter baumannii; format: functional
In short: (§1)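 MICs determined against an organism panel of drug-susceptible strains and recent MDR clinical isolates. For selected analogs, MIC90 was taken from broader panels as the concentration inhibiting visible growth of 90 percent of strains.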

[2] = test system: Escherichia coli; test: Antibacterial activity against Escherichia coli; format: functional; in short: as §1
[3] = test system: Pseudomonas aeruginosa; test: Antibacterial activity against beta-lactam- and quinolone-resistant Pseudomonas aeruginosa 1042-06; format: functional
[4] = test system: Pseudomonas aeruginosa; test: Antibacterial activity against Pseudomonas aeruginosa; format: functional
In short: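 MICs for P. aeruginosa were determined on a drug-susceptible strain, 1091-05 (penicillin-resistant, quinolone-sensitive clinical strain), and a recent MDR clinical isolate, 1042-06. For selected analogs, MIC90 was taken from broader strain panels as the concentration inhibiting visible growth of 90 percent of strains.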

[5] = test system: Pseudomonas aeruginosa; test: Antibacterial activity against penicillin-resistant, quinolone-sensitive Pseudomonas aeruginosa 1091-05; format: functional
[6] = test system: Klebsiella pneumoniae; test: Antibacterial activity against Klebsiella pneumoniae; format: functional; in short: as §1
[7] = Aqueous stability of the compound at pH 6; format: physicochemical; conditions: buffer
[8] = test system: Rattus norvegicus; test: Unbound clearance in rat at 1 mg/kg, iv; format: ADME, organism-based; set-up: dose 1 mg/kg, route intravenous; conditions: in vivo
[9] = Fraction unbound in rat plasma; format: ADME, cell-free
[10] = Total clearance in rat at 1 mg/kg, iv; format: ADME, organism-based; set-up: dose 1 mg/kg, route intravenous; conditions: in vivo
[11] = Fraction unbound in human plasma; format: ADME, cell-free
[12] = Total clearance in mouse plasma relative to protein binding and blood flow; format: ADME, organism-based
[13] = test system: Pseudomonas aeruginosa; test: Antibacterial activity against penicillin-resistant, quinolone-sensitive Pseudomonas aeruginosa 1091-05 infected in mouse model of pneumonia assessed as reduction of lung colony forming unit counts; format: functional
In short: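 Murine pneumonia model infected with P. aeruginosa 1091-05. ED50, in mg/kg/dose, derived from reductions in lung CFU counts over the course of the study.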

[14] = Fraction unbound in mouse plasma; format: ADME, cell-free
[15] = Clearance in mouse; format: ADME, organism-based; conditions: in vivo

| SMILES | MIC90 [1] | MIC90 [2] | MIC [3] | MIC90 [4] | MIC [5] | MIC90 [6] | further results |
| --- | --- | --- | --- | --- | --- | --- | --- |
| CC1(C)[C@H](NC(=O)/C(=N\OCc2cc(=O)c(O)cn2O)c2csc(N)n2)C(=O)N1OS(=O)(=O)O (stereo in doubt) | 64 µg/mL (≈ 123 µM) | 16 µg/mL (≈ 30.9 µM) | 8 µg/mL (≈ 15.4 µM) | 4 µg/mL (≈ 7.71 µM) | 1 µg/mL (≈ 1.93 µM) | > 64 µg/mL |  |
| CC(C)(O/N=C(\C(=O)N[C@H]1CN(C(=O)NS(=O)(=O)n2nc(-c3cc(=O)c(O)c[nH]3)n(C[C@@H](O)CO)c2=O)C1=O)c1csc(N)n1)C(=O)O (stereo in doubt) |  |  | 0.5 µg/mL (≈ 0.7 µM) |  |  |  |  |
| C[C@H]1[C@H](NC(=O)/C(=N\OC(C)(C)C(=O)O)c2csc(N)n2)C(=O)N1C(=O)NS(=O)(=O)n1nc(-c2cc(=O)c(O)c[nH]2)n(C[C@@H](O)CO)c1=O (stereo in doubt) |  |  |  |  |  |  | Stability [7]: Stable |
| Nc1nc(/C(=N/OCC(=O)O)C(=O)N[C@@H]2C(=O)N(S(=O)(=O)O)[C@@H]2COC(=O)CNC(=O)c2ccc(O)c(O)c2)cs1 (stereo in doubt) |  |  | 32 µg/mL (≈ 51.9 µM) |  | 0.5 µg/mL (≈ 0.811 µM) |  |  |
| CC(C)(O/N=C(\C(=O)N[C@@H]1C(=O)N(S(=O)(=O)O)[C@@H]1COC(=O)CNC(=O)c1ccc(O)c(O)c1)c1csc(N)n1)C(=O)O (stereo in doubt) |  |  | 16 µg/mL (≈ 24.8 µM) |  | 1 µg/mL (≈ 1.55 µM) |  |  |
| CC(C)(O/N=C(\C(=O)N[C@@H]1C(=O)N(S(=O)(=O)O)[C@@H]1COC(=O)CNC(=O)c1cc(=O)c(O)c[nH]1)c1csc(N)n1)C(=O)O (stereo in doubt) |  |  | 32 µg/mL (≈ 49.6 µM) |  | 1 µg/mL (≈ 1.55 µM) |  |  |
| CC(C)(O/N=C(\C(=O)N[C@@H]1C(=O)N(S(=O)(=O)O)[C@@H]1COC(=O)CNC(=O)c1cc(=O)c(O)cn1O)c1csc(N)n1)C(=O)O (stereo in doubt) | > 64 µg/mL | 1 µg/mL (≈ 1.51 µM) | 0.5 µg/mL (≈ 0.756 µM) | 2 µg/mL (≈ 3.02 µM) | 0.125 µg/mL (≈ 0.189 µM) | 32 µg/mL (≈ 48.4 µM) | CL free [8]: 24.7 mL/min/kg; fraction unbound [9]: 0.36; clearance [10]: 8.9 mL/min/kg; fraction unbound [11]: 0.57; Stability [7]: Stable |
| CC(C)(O/N=C(\C(=O)N[C@@H]1C(=O)N(S(=O)(=O)O)[C@@H]1COC(=O)c1cc(-c2cc(=O)c(O)cn2O)no1)c1csc(N)n1)C(=O)O (stereo in doubt) | > 64 µg/mL | 0.125 µg/mL (≈ 0.186 µM) | 0.25 µg/mL (≈ 0.372 µM) | 1 µg/mL (≈ 1.49 µM) | 0.25 µg/mL (≈ 0.372 µM) | 2 µg/mL (≈ 2.98 µM) | CL free [8]: 144.6 mL/min/kg; fraction unbound [9]: 0.24; clearance [10]: 34.7 mL/min/kg; fraction unbound [11]: 0.32 |
| CC(C)(O/N=C(\C(=O)N[C@@H]1C(=O)N(S(=O)(=O)O)[C@@H]1COC(=O)c1cc(-c2cc(=O)c(O)c[nH]2)no1)c1csc(N)n1)C(=O)O (stereo in doubt) |  |  | 4 µg/mL (≈ 6.1 µM) |  | 4 µg/mL (≈ 6.1 µM) |  |  |
| CC(C)(O/N=C(\C(=O)N[C@@H]1C(=O)N(S(=O)(=O)O)[C@@H]1COC(=O)c1csc(-c2cc(=O)c(O)c[nH]2)n1)c1csc(N)n1)C(=O)O (stereo in doubt) |  |  | 1 µg/mL (≈ 1.49 µM) |  | 0.5 µg/mL (≈ 0.744 µM) |  |  |
| CC(C)(O/N=C(\C(=O)N[C@@H]1C(=O)N(S(=O)(=O)O)[C@@H]1COC(=O)c1ccnc(-c2cc(=O)c(O)c[nH]2)n1)c1csc(N)n1)C(=O)O (stereo in doubt) |  |  | 32 µg/mL (≈ 48 µM) |  | 8 µg/mL (≈ 12 µM) |  |  |
| CC(C)(O/N=C(\C(=O)N[C@@H]1C(=O)N(S(=O)(=O)O)[C@@H]1CNC(=O)c1cc(-c2cc(=O)c(O)cn2O)no1)c1csc(N)n1)C(=O)O (stereo in doubt) | > 64 µg/mL | 1 µg/mL (≈ 1.49 µM) | 0.125 µg/mL (≈ 0.186 µM) | 0.25 µg/mL (≈ 0.373 µM) | 0.125 µg/mL (≈ 0.186 µM) | 16 µg/mL (≈ 23.9 µM) | clearance [12]: 87 mL/min/kg; ED50 [13]: 73.6 mg/kg; CL free [8]: 24.5 mL/min/kg; fraction unbound [14]: 0.65; fraction unbound [9]: 0.33; clearance [10]: 8.1 mL/min/kg; clearance [15]: 34.7 mL/min/kg; fraction unbound [11]: 0.46 |
| C[C@@H](O)[C@H]1C(=O)N2C(C(=O)O)=C(S[C@@H]3CN[C@H](C(=O)N(C)C)C3)[C@H](C)[C@H]12 [MEROPENEM] | 64 µg/mL (≈ 167 µM) | 0.06 µg/mL (≈ 0.156 µM) |  | > 64 µg/mL | 0.5 µg/mL (≈ 1.3 µM) | 32 µg/mL (≈ 83.4 µM) |  |
